Screens deposited in PubChem BioAssay by Sanford-Burnham Center for Chemical Genomics.
An excerpt weighted towards active compounds, which were near 2.3% of everything screened.
STEP block – inhibitors of human striatal-enriched phosphatase STEP; inhibition, % at 20 µM; recombinant STEP, OMFP fluorogenic substrate, fluorescence; AID 588621; P54829; actives 0.25% (n = 360,000);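 active = inhibition at 20 µM, scaled per plate between control wells, above about 37%, limit read from the data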;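 note: 0% = DMSO with enzyme and substrate and 100% = substrate only without enzyme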
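Measure: Control-normalized % inhibition with plate pattern correction | Test system: STEP phosphatase, cell-free reaction | Medium: pH 6.0 Bis-Tris with DTT and Tween 20 | Technique: Fluorescence, 480/540 nm | Times: Reaction 20 min, ambient temperature | Doses: Single compound dose of 20 µM, 1% DMSO final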
Scp1 inh – Scp-1 (human) phosphatase inhibition | inhibition, % at 20 µM | Recombinant Scp1, phosphopeptide, malachite green phosphate absorbance | actives 0.88% (n = 340,000) | Q9GZU7;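 active = inhibition above about 50% at 20 µM, limit read from the data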;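 note: plate controls were DMSO wells with enzyme for no effect and wells lacking enzyme for full effect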
Target sequence (Q9GZU7 76-261 limits assumed): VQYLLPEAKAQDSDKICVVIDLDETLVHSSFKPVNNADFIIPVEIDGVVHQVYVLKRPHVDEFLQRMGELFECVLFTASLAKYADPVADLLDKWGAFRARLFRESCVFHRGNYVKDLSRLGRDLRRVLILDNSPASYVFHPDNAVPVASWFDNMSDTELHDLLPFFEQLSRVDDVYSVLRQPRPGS
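System: SCP-1 catalytic domain; Reagent: Phospho 17-mer peptide substrate; Doses: one concentration, 20 µM, with 1.0% DMSO; Incubation: 45 min room-temperature reaction, 5 min colour, 30 min stabiliser; Signal: Phosphate-binding colour reagent, absorbance read at 630 nm.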
SUMO1 PPI mod – alters human SUMO1 binding to SIM partners; inhibition, % at 20 µM; SUMO1 binding to a labelled peptide, TR-FRET, 1 h; actives 0.33% (n = 360,000); P63165; in the data active = inhibition above about 37%
Target sequence (P63165 whole entry, looked up): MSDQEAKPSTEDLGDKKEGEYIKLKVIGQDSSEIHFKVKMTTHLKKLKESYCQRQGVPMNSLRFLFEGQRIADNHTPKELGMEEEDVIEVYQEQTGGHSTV
LMPTP block – blocks human LMPTP phosphatase. P24666. recombinant LMPTP-A, OMFP fluorogenic substrate, fluorescence intensity. inhibition, % at 20 µM. actives 0.22% (n = 360,000). AID 651560;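 active = compounds that cut the enzyme signal by at least half of the control window in the single-dose screen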;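 note: plate controls were DMSO wells with enzyme plus substrate for no effect and substrate without enzyme for full effect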
Target sequence (P24666 whole entry, looked up): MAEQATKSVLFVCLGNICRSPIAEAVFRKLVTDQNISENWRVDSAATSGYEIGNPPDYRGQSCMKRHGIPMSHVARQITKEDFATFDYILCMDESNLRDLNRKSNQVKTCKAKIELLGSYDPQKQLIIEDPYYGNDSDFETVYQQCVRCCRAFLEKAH
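Test system: LMPTP-A phosphatase enzyme. Amount: LMPTP-A at 0.625 nM final in the reaction. Reagent: OMFP substrate, 400 µM final. Times: 50 min at room temperature. Signal: endpoint fluorescence intensity from OMFP dephosphorylation. Read-out basis: % inhibition. Benchmarks: no-enzyme and uninhibited controls.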
NadD inh – inhibitors of Staphylococcus aureus NadD; inhibition, % at 20 µM; AID 602399; actives 0.78% (n = 360,000); purified NadD enzyme, colorimetric absorbance read-out; in the data active = inhibition above about 26%
DNMT1 inh – inhibitors of human DNMT1; P26358; DNMT1 molecular beacon, Hinp1I cleavage, fluorescence; inhibition (reported as % activation of signal), % at 10 µM; actives 0.83% (n = 360,000); AID 588458; in the data active = inhibition above about 50%
Scp-1 conf – confirmation of human Scp-1 phosphatase inhibitors; shares compounds with Scp1 inh; recombinant SCP-1 catalytic domain, phosphate release, malachite green absorbance; inhibition, % at 20 µM; actives 61% (n = 2,500);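 note: plate controls were DMSO with enzyme for no effect and buffer wells lacking enzyme for full effect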
Scp-1 MG ctr – counter-screen for Scp-1 inhibitors: colorimetric interference | shares compounds with Scp1 inh | Colorimetric interference counterscreen, malachite green absorbance 630 nm | apparent inhibition (interference), % at 20 µM | 2,500 tested, under 10 active | AID 540313;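 note: compounds added after enzyme reaction finished so only phosphate colour detection is probed; plate controls were DMSO wells with completed Scp-1 reaction for no effect and substrate wells lacking enzyme for full effect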
Scp-1 Tm shift – binds human Scp-1, shifting its melting temperature | actives 25% (n = 1,500) | Recombinant SCP1, Sypro Orange thermal shift Tm | AID 540329 | shares compounds with Scp1 inh | thermal shift relative to vanadate control, % at 40 µM;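 active = substances whose mean melting-temperature shift, as a percentage of the reference inhibitor's shift, reaches about 5.3%, limit read from the data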;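 note: 0% = Tm of DMSO wells and 100% = Tm with sodium orthovanadate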
Active calls of the source: *; nt = no result shown.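 Rule for the calls, unless noted: active = inhibition of at least 30% at 20 µM; inactive = the rest.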

SMILES	STEP block	Scp1 inh	SUMO1 PPI mod	LMPTP block	NadD inh	DNMT1 inh	Scp-1 conf	Scp-1 MG ctr	Scp-1 Tm shift
C=CCN(CC=C)Cc1cc(=O)oc2cc(C)c(Cl)cc12	7.4	nt	-2.2	1.6	-0.5	6.1	nt	nt	nt
Cc1cc(OCC(=O)OCC(=O)N2c3ccccc3NC(=O)C2(C)C)ccc1Cl	-0.9	59.8*	9.2	7.1	-0.8	33.1	57.2*	-18.9	0.7
O=C(c1ccco1)N1CCN(C2=NS(=O)(=O)c3ccccc32)CC1	-3.2	-12.2	-2.8	-3.8	-0.2	2.4	nt	nt	nt
Cc1ccc(CNS(=O)(=O)c2ccc(C(F)(F)F)cc2)n1C	0.9	-10.9	-1.5	-1.0	10.7	-9.8	nt	nt	nt
CCOC(=O)/C=C1\CN(CCC(C)C)S(=O)(=O)c2ccccc21	-0.4	59.1*	-7.6	-0.1	8.1	2.2	31.1*	-20.3	-23.3
CCC(C)(C)n1nnnc1C(c1ccc(C)cc1)N1CCN(Cc2ccc3c(c2)OCO3)CC1 (centres undefined)	-10.7	65.8*	0.8	-0.7	-7.4	2.2	-16.6	-20.6	nt
COc1ccc(C(=O)Nc2cc(C)on2)c(OC)c1	0.2	1.2	-5.5	-0.6	1.7	1.7	nt	nt	nt
CN=c1nc(-c2ccccc2)n(-c2ccccc2)s1	-1.2	76.5*	3.4	-1.3	2.3	0.5	28.7	-7.1	nt
COC(=O)[C@@]12C[C@@H](CC(=O)NCC3CCCCC3)C(=O)N(Cc3ccc4c(c3)OCO4)C1=CCC(C)(C)C2	nt	nt	4.1	2.7	nt	nt	nt	nt	nt
CC1C=CC=CC=CC=CC=CC=CC=CC(OC2OC(C)C(O)C(N)C2O)CC2OC(O)(CC(O)CC(O)C(O)CCC(O)CC(O)CC(=O)OC(C)C(C)C1O)CC(O)C2C(=O)O (centres undefined)	1.6	88.9*	24.0	2.3	-0.6	94.5*	65.1*	-14.0	-9.3
O=C(Nc1ccc(S(=O)(=O)Nc2nccs2)cc1)c1ccc(=O)[nH]c1	-2.3	70.0*	32.1	5.5	2.1	-1.0	60.2*	-12.0	8.9*
CS(=O)(=O)N(CC(=O)N1CCCCCC1)c1ccc(Cl)cc1	0.4	59.4*	0.6	-2.8	4.3	-5.2	-0.4	-5.2	nt
COc1cccc2cc(C(=O)NCc3ccco3)c(=Nc3ccc(C(=O)O)cc3)oc12	0.1	56.2*	-17.4	0.4	-4.1	-4.5	31.8*	-19.4	-0.1
Cc1ccc(S(=O)(=O)N2CCC[C@H]2C(=O)OCc2cc(=O)oc3cc(C)ccc23)cc1	-0.1	-18.1	0.2	1.9	-0.6	-3.2	nt	nt	nt
CCOC(=O)/C=C1\CN(C(C)c2ccccc2)S(=O)(=O)c2ccccc21 (centres undefined)	2.1	84.2*	-3.3	0.5	15.2	3.1	45.6*	-18.3	-19.5
COc1ccc2[nH]c(=O)c(CN(C(=O)c3ccco3)C(C)C)cc2c1	-2.3	60.1*	4.1	-1.5	-7.5	7.1	4.2	-11.4	nt
Cc1ccc(OCC(=O)N(C)CC(=O)NCc2ccco2)c(Br)c1	4.8	69.8*	14.6	2.3	5.4	39.4	74.5*	-6.0	0.5
Fc1ccc(-c2cnc3n2CCCCC3)cc1	-2.8	-11.6	1.0	-2.1	-7.6	0.1	nt	nt	nt
Nc1[nH]c(=O)nc(Nc2ccccc2)c1N=O	-2.4	-13.3	-24.0	11.9	-3.1	-3.1	nt	nt	nt
O=C(c1ccccc1C(=O)N1CCN(c2ccc(F)cc2)CC1)N1CCN(c2ccc(F)cc2)CC1	1.1	4.5	-0.4	1.1	-7.0	-3.7	nt	nt	nt
CC1(C)C(=O)Nc2ccccc2N1C(=O)COc1ccccc1C#N	3.0	50.2*	3.4	5.4	3.6	23.1	58.6*	-11.8	2.8
COc1ccc(CCCc2nnc(SCC(=O)Nc3ccc(C)c(C)c3)o2)cc1	-3.2	89.6*	-0.2	-0.4	3.2	-0.7	-3.2	-15.1	nt
O=C(OCC12CC3CC(CC(C3)C1)C2)c1ccc(NCc2cc(O)ccc2O)cc1	0.2	6.8	3.7	6.0	11.7	-45.5	nt	nt	nt
CC(C)Nc1ncnc2c1ncn2[C@H]1CN(CCN2CCOCC2)C[C@@H](CO)O1	-1.5	nt	-1.1	-0.4	0.2	0.3	nt	nt	nt
O=C(Cn1nc(Cc2ccncc2)c2ccccc2c1=O)Nc1cccnc1Cl	0.3	-7.4	-4.1	0.9	-0.4	-2.2	nt	nt	nt
SMILES	STEP block	Scp1 inh	SUMO1 PPI mod	LMPTP block	NadD inh	DNMT1 inh	Scp-1 conf	Scp-1 MG ctr	Scp-1 Tm shift
COc1ccc(-c2cc(C(=O)N(C)Cc3nc4ccccc4c(=O)[nH]3)c3ccccc3n2)cc1OC	-1.9	-12.4	-7.7	1.2	8.2	-0.8	nt	nt	nt
O=C(C1COc2ccccc2O1)N1CCN(S(=O)(=O)c2cc(F)ccc2F)CC1 (centres undefined)	-0.8	-2.2	0.0	-0.6	-9.1	-0.5	nt	nt	nt
Cc1nnc(NS(=O)(=O)c2ccc(N=Nc3ccc(N)nc3N)cc2)s1	5.0	67.4*	-10.2	18.1	3.2	3.6	34.5*	-6.2	9.1*
Cc1ccc(S(=O)(=O)NN2C(=O)/C(=C/c3ccc(C(=O)O)cc3)SC2=S)cc1	3.0	63.7*	-13.4	1.9	-3.3	-0.2	4.5	-11.5	nt
Cn1cccc1-c1cc(C(=O)N/N=C/c2cccc(O)c2)[nH]n1	-1.3	-9.3	0.0	-1.1	-0.5	-8.9	nt	nt	nt
c1ccc(CCn2nnnc2C(c2cccs2)N2CCN(Cc3ccc4c(c3)OCO4)CC2)cc1 (centres undefined)	-0.9	67.0*	-4.6	0.6	-5.0	-3.5	23.3	5.8	nt
C[n+]1cn(CC(O)COCc2ccccc2)c2ccccc21 (centres undefined)	8.1	71.0*	1.4	-1.0	17.8	8.8	71.1*	-15.6	-7.8
COCCN1C(=O)c2ccccc2C(C(=O)NCCN(C)C)C1c1ccc(F)cc1 (centres undefined)	-1.5	4.6	-3.6	-1.1	-1.8	4.5	nt	nt	nt
O=C1CCCN1CCCNC(=S)Nc1ccc(Cl)cc1Cl	-0.4	-4.6	4.7	-0.6	0.4	1.1	nt	nt	nt
COc1ccc(CNc2cccc3[nH]c(C(F)(F)F)nc23)cc1OC	-2.2	-4.5	-1.2	2.7	-0.5	-20.7	nt	nt	nt
COc1cccc(OCc2cc(C(=O)N(C)CCOc3ccc(C)cc3)no2)c1	3.5	55.1*	-0.7	4.4	-6.6	-1.2	-19.1	-22.2	nt
CCOC(=O)N1CCC(N2CC34C=CC(O3)C(C(=O)Nc3ccc(F)cc3)C4C2=O)CC1 (centres undefined)	-1.1	90.2*	3.5	-0.2	0.4	-0.8	-4.0	-10.1	nt
